Data taken from PMC8182972 (Journal of medicinal chemistry, 2011).
Converted amounts (≈) assume the structure as drawn. “And” between values parts separate entries of the source, which are not always exact repeats. Equal values may be shown once. “Also recorded” adds a separate entry of the source.

How the values were obtained:
[1] = system: PC12 cells expressing mutant G93A SOD1; assay type: cell-based; details: for EC50: PC12 cells expressing mutant G93A SOD1, MG132 100 nM, Calcein-AM viability
[2] = In vitro microsomal stability, human; assay type: in vitro ADME; details: 37 °C; for CLint scaled at 1 h, 5 µM: human, microsomes
[3] = In vitro microsomal stability, mouse; assay type: in vitro ADME; details: 5 μM, 37 °C; for CL’int: 1 h, with NADPH; for CL’int NADPH-free: absence of NADPH
Aqueous solubility = assay type: physicochemical; details: for Maximum Solubility: 1% DMSO in PBS
Caco-2 monolayer cells = assay: Caco-2 permeability; assay type: in vitro ADME; details: for Ratio (B→A / A→B): Caco-2 efflux ratio
primary cortical neurons = assay: Primary cortical neuron cell protection assay; assay type: cell-based, rat; details: MG132 100 nM; active = viability restored ≥ 5 SD from MG132 controls
[4] = Metabolite profiling of 1; assay type: in vitro ADME; details: rat liver microsomes, 5 μM, in the presence of NADPH, LC/MS/MS
Method in brief: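 Test compound and its [15N2]-labelled analog (5 μM) were incubated in duplicate with or without rat liver microsomes, in the presence and absence of NADPH. Aliquots were taken at 0, 10, 20, 40 and 60 min. Protein was precipitated with acetonitrile containing internal standard, and supernatants were analysed by LC/MS/MS for new peaks absent from no-microsome, no-compound and no-NADPH controls.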

SHSY-5Y = assay: Screen in other cell types: SHSY-5Y; assay type: cell-based
HeLa = assay: Screen in other cell types: HeLa; assay type: cell-based
HEK293 = assay: Screen in other cell types: HEK293; assay type: cell-based
[5] = Mouse in vivo steady-state level and blood-brain barrier penetration; parameters: species or system mice
Method in brief: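 B6SJL mice received a 300 mg/kg bolus i.p. injection of test compound. Blood and brain were collected at 0, 1, 3, 6, 12 and 24 h, flash-frozen in liquid nitrogen and stored at -80 °C. Samples were quantified by mass spectrometry with ESI ionization in MRM mode.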

In vivo rat PK profiling = assay: In vivo rat PK profiling; parameters: species or system Sprague-Dawley rats; details: SD rats
Method in brief: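 Sprague-Dawley rats received a single 1 mg/kg bolus of test compound, i.v. or orally. Plasma profiling gave AUC last, AUC/dose, T1/2, clearance, Vss, Cmax, Tmax and oral bioavailability (%F). Work was done by a contract partner.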

CYP2C19 = CYP2C19 (Homo sapiens, UniProt P33261); assay: CYP inhibition in human liver microsomes; assay type: biochemical
Method in brief: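 Reversible CYP inhibition was measured in human liver microsomes across CYP1A2, 2C9, 2C19, 2D6 and 3A4. Each isozyme used a single probe substrate, except CYP3A4, which used both testosterone and midazolam. IC50 values were derived from this. Work was done by a contract partner.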

[6] = system: 68 in vitro enzyme and receptor assays; assay: LeadProfilingScreen; assay type: binding; details: 10 μM, in duplicate
Method in brief: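 Test compound was screened at 10 μM in duplicate against a commercial panel of 68 enzyme and receptor assays. The panel covers common adverse CNS, cardiovascular, pulmonary and […] liabilities.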

ALS patients = details: cited from earlier work
[7] = B6SJL, mouse, plasma, ip, 300 mg/kg

Sequence of CYP2C19 (P33261 whole entry): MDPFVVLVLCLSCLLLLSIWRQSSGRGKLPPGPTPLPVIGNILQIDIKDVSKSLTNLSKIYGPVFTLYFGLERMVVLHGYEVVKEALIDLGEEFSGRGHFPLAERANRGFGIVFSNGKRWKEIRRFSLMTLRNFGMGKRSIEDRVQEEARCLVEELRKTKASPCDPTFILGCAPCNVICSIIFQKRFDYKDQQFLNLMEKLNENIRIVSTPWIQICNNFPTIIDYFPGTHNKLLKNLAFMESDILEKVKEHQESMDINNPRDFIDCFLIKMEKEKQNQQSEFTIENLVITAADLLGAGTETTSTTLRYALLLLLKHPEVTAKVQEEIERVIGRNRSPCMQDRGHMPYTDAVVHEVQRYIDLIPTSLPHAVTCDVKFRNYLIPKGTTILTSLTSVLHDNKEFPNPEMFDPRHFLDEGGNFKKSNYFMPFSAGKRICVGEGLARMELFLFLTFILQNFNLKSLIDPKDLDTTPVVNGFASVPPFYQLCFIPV

Molecule: 5-(3,5-Dichlorophenylsulfonyl)-1H-pyrazol-3(2H)-one [Compound 7]
- EC50 [1]: 1410 nM
- CL’int ([2]; 5 μM, 1 h, with NADPH): 4.5 mL/min/kg
- CL’int NADPH-free ([2]; 5 μM, absence of NADPH): 1.3 mL/min/kg
- CL’int [3]: 15.3 mL/min/kg
- Maximum Solubility (Aqueous solubility; 45 min): ≥500 µM
- Maximum Solubility (Aqueous solubility; 16 h): ≥500 µM
- Papp (A→B) (Caco-2 monolayer cells; Caco-2): 27.0 10^−6 cm/s
- Papp (B→A) (Caco-2 monolayer cells; Caco-2): 4.4 10^−6 cm/s
- Ratio (B→A / A→B) (Caco-2 monolayer cells): 0.2
- activity in primary cortical neuron cell protection assay (primary cortical neurons): active

Molecule: 5-(4-Chloro-2,5-dimethylphenylsulfinyl)-1H-pyrazol-3(2H)-one [Compound 5]
- EC50 [1]: 2880 nM

Molecule: 5-(4-Chloro-2,5-dimethylphenylsulfonyl)-1H-pyrazol-3(2H)-one [Compound 8]
- EC50 [1]: 1470 nM

Molecule: 5-(4-Chlorophenylsulfinyl)-1H-pyrazol-3(2H)-one [Compound 4]
- maximum viability in the cytotoxicity protection assay [1]: ~ 35%
- EC50 [1]: > 32000 nM

Molecule: 5-(4-Chlorophenylsulfonyl)-1H-pyrazol-3(2H)-one [Compound 6]
- EC50 [1]: 4700 nM

Molecule: O=c1cc(CSc2ccc(Cl)cc2)[nH][nH]1 [Compound 1]
- microsomal metabolite identified [4]: sulfoxide

Molecule: O=c1cc(CSc2c(Cl)cccc2Cl)[nH][nH]1 [Compound 2]
- activity in primary cortical neuron cell protection assay (primary cortical neurons): active

Molecule: O=c1cc(COc2ccc(Cl)cc2)[nH][nH]1 [Compound 9, 5-((4-Chlorophenoxy)methyl)-1H-pyrazol-3(2H)-one]
- CLint scaled at 1 h, 5 µM ([2]; CL’int, 1 h, with NADPH): 15.3 mL/min/kg
- CL’int [3]: 24.5 mL/min/kg
- CL’int NADPH-free [3]: 6.1 mL/min/kg

Molecule: O=c1cc(COc2cc(Cl)cc(Cl)c2)[nH][nH]1 [Compound 13, 5-((3,5-Dichlorophenoxy)methyl)-1H-pyrazol-3(2H)-one]
- CLint scaled at 1 h, 5 µM ([2]; CL’int NADPH-free, absence of NADPH): 13 mL/min/kg
- CL’int [3]: 64 mL/min/kg
- CL’int NADPH-free [3]: 21 mL/min/kg
- solubility at 45 min (Aqueous solubility; PBS with 1% DMSO): 250 µM (≈ 64.8 µg/mL)
- solubility at 16 h (Aqueous solubility; PBS with 1% DMSO): 250 µM (≈ 64.8 µg/mL)
- Ratio (B→A / A→B) (Caco-2 monolayer cells): 0.2–0.6
- activity in primary cortical neuron cell protection assay (primary cortical neurons): active
- activity in SHSY-5Y cells (SHSY-5Y): active
- activity in HeLa cells (HeLa): active
- activity in HEK293 cells (HEK293): active
- concentration at 0 h [5, 7]: 0 ng/mL
- concentration at 3 h [5, 7]: 88800 ng/mL and 88.8 µM
- concentration at 6 h [5, 7]: 90000 ng/mL and 90 µM
- concentration at 12 h [5, 7]: 64400 ng/mL and 64.4 µM
- concentration at 24 h [5, 7]: 1700 ng/mL and 1.7 µM
- time of plasma peak ([5]; mice, i.p.): 3 to 6 h
- AUC/Dose (In vivo rat PK profiling; 1 mg/kg i.v. single bolus): 184 ng × h/mL/dose
- AUC/Dose (In vivo rat PK profiling; 1 mg/kg p.o. single bolus): 50 ng × h/mL/dose
- IC50 (CYP2C19): > 50000 nM
- activity in the 68 assays of LeadProfilingScreen [6]: No significant activity; also recorded: no significant binding

Molecule: Nc1nc2ccc(OC(F)(F)F)cc2s1 [riluzole]
- extension of patient lives (ALS patients): 2–3 months
